# MEKK3 PB1 HTS: modulators of MEKK3-MEK5 PB1 binding, primary screen, biochemical, wildtype MEKK3, multiplex bead flow cytometry, Alexa488-MEK5 | Mitogen-activated protein kinase kinase kinase 3 (Homo sapiens), Q99759 | bead-based flow cytometry, Alexa488-MEK5 binding to MEKK3; actives lie on both sides; 0 = blocked by unlabeled MEK5, 100 = vehicle | binding response (% of control), % at 10 µM | hit rate 1.4% among 290,000;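 active means binding response more than 3 SD above or below the average of its plate-row segment, actives on both sides; inconclusive means wells at one plate position flagged as instrument error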;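 further: Alexa488 bead fluorescence after subtracting the streptavidin-only scavenger bead signal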
# UBC13 polyUb: UBC13 polyubiquitin chain formation inhibitors, primary screen, biochemical, TR-FRET, uHTS; Ubiquitin-conjugating enzyme E2 N (Homo sapiens), P61088; inhibition, % at 20 µM; hit rate 0.47% among 330,000; in the data active means inhibition above about 45%, passing the limit was not always enough; inconclusive means no clear call, values can overlap the other calls
# Target sequence (P61088 whole entry, looked up): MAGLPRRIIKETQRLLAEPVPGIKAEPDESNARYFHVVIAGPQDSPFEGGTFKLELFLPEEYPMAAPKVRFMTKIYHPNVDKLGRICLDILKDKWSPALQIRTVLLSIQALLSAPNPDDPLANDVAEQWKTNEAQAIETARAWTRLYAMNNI
# MEKK2 mut-MEK5: MEK5 binding signal on mutant MEKK2 PB1, primary screen, biochemical, multiplex bead flow cytometry, Alexa488-MEK5 | Alexa488-MEK5 binding to MEKK2 mutant | AID 1530, 2009 | percent response, % at 10 µM | hit rate 0.35% among 290,000; in the data active means percent response above about 24%, passing the limit was not always enough
# UCH37 DUB inh: inhibitors of human UCH37 deubiquitinase, primary screen, biochemical, Ub-AMC cleavage, fluorescence; Ubiquitin carboxyl-terminal hydrolase isozyme L5 (Homo sapiens), Q9Y5K5; hit rate 0.33% among 330,000; purified proteasome/UCH37; inhibition, % (concentration not given with the values);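 active means mean inhibition over replicate wells above about 20%, limit read from the data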;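 further: 0% = compound-free wells with enzyme and 100% = wells lacking proteasome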
# Target sequence (Q9Y5K5 whole entry, looked up): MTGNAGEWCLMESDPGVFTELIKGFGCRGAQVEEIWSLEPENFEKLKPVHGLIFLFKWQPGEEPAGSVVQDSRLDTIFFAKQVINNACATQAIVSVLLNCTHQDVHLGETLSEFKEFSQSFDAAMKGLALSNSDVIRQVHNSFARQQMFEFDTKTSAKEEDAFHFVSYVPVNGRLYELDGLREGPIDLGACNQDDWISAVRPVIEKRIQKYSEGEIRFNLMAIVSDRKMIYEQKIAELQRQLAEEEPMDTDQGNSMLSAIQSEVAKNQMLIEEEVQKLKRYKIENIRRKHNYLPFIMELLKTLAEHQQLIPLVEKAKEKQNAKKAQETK
#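 Schedule: 30 min plus 25 min, room temperature / Material: human UCH37 within purified proteasomes / Technique: AMC fluorescence intensity at 355/460 nm / Buffer or medium: pH 7.4 Tris-HCl (50 mM) with ovalbumin, ATP-MgCl2, DTT / Controls: wells without proteasome as full block, compound-free enzyme plus substrate as uninhibited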
# Apaf1 inhib: inhibitors of human Apaf-1 apoptosome, primary screen, biochemical, DEVD-Rh110 fluorescence, uHTS; reconstituted apoptosome caspase-3 activity; inhibition, % at 20 µM; hit rate 0.71% among 330,000; active means inhibition of at least 40% at 20 µM;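 further: plate controls were DMSO wells for no effect and DEVD-CHO caspase inhibitor wells for full effect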
#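 Material: reconstituted apoptosome with Apaf-1, cytochrome c, caspase-9, procaspase-3, dATP; medium: pH 7.5 Hepes buffer with CHAPS, BSA, DTT; also added: cytochrome c and DEVD-Rh110 substrate; timing: 30 min plus 50 min, RT; signal: Rh110 fluorescence intensity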
# MEKK2wt PB1 HTS: modulators of MEK5 binding to wildtype MEKK2, primary screen, biochemical, multiplex bead flow cytometry, Alexa488-MEK5; Mitogen-activated protein kinase kinase kinase 2 (Homo sapiens), Q9Y2U5; Alexa488-MEK5 binding to MEKK2 WT; actives lie on both sides; binding response (% of control), % at 10 µM; hit rate 1.1% among 290,000; in the data active means binding response below about 67% or above about 130%; inconclusive means no clear call, values can overlap the other calls; inactive means in between
# MEKK2wt confirm: modulators of MEK5 binding to wildtype MEKK2, confirmation, biochemical, single concentration, multiplex bead flow cytometry; shares compounds with MEKK3 PB1 HTS; Alexa488-MEK5 binding to MEKK2 WT; actives lie on both sides; binding response (% of control), % at 10 µM; hit rate 2.4% among 5,900; AID 1892, 2009; in the data active means binding response below about 16% or above about 210%; inactive means in between
# MEKK2mut-MEK5: mutant MEKK2 PB1-MEK5 binding signal retest – biochemical, single concentration, multiplex bead flow cytometry, confirmation. shares compounds with MEKK3 PB1 HTS. Alexa488-MEK5 binding to MEKK2 mutant. percent response, % at 10 µM. hit rate 2% among 5,900. AID 1893, 2009; in the data active means percent response mostly above about 71%, no sharp cut-off; inactive means mostly below about 38%;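 further: higher means compound restores mutant binding toward wildtype level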
# MEKK3 confirm: MEKK3 wild-type PB1 binding to MEK5, inhibitors, confirmation, biochemical, bead multiplex flow cytometry, single concentration, wildtype; shares compounds with MEKK3 PB1 HTS; Alexa488-MEK5 binding to MEKK3; hits give low values; binding response (% of control), % at 10 µM; hit rate 1.8% among 5,900; AID 1894, 2009;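 active means binding response below 72% of control, or above a set upper limit, though filed actives all read lower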;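 further: 100% = DMSO only wells and 0% = binding blocked by excess unlabeled MEK5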
# * hit, by the source's call; ? = inconclusive; · = no result given; [ ] = remark or other dose. Most compounds without a hit are left out; they make up all but 3% or so of the library.
SMILES,MEKK3 PB1 HTS,UBC13 polyUb,MEKK2 mut-MEK5,UCH37 DUB inh,Apaf1 inhib,MEKK2wt PB1 HTS,MEKK2wt confirm,MEKK2mut-MEK5,MEKK3 confirm
COc1cccc(/C=N/NC(=O)CCc2n[nH]c(=O)[nH]c2=O)c1O,128*,4,0,·,-3,103,109,5,103
CC(=O)c1ccc(Oc2ccc(C(C)=O)cc2)cc1,104,2,2,4,6,104,·,·,·
CCOC(=O)c1c(NC(=O)CSc2nnc(CNc3ccc(OC)cc3)n2C)sc(C)c1C,101,0,-4,4,26,97,·,·,·
CC1(C)CC(NC(=O)Cc2ccccc2[N+](=O)[O-])CC(C)(C)N1,142*,-4,1,2,-8,108,102,7,100
Cn1c(CCN2CCCCC2)nc2cc([N+](=O)[O-])ccc21,100,1,4,7,-13,104,·,·,·
O=C(Nc1ccccc1)c1cccc(C(F)(F)F)c1,144*,2,1,7,-2,108,104,1,105
O=C(O)C1C2C=CC(C2)C1C(=O)NCCCN1CCOCC1 (centres undefined),97,4,-1,1,-8,92,·,·,·
CCC(C)(C(=O)NC1CCCC1)N(C(C)=O)c1ccc(C)cc1 (centres undefined),2.0*[inhibitor],11,-18,1,4,2.0*[inhibitor],127,10,103
O=C(NCc1ccco1)c1cccs1,77*[inhibitor],3,-11,6,-21,84,100,-1,97
Cc1ccc(C)c2[nH]c(=O)c(CN(Cc3cccs3)C(=S)NCc3ccco3)cc12,137*,-6,1,3,30,115,109,9,103
Cc1ccc(CNC(=O)C(=O)NCC(c2ccco2)N2CCOCC2)cc1 (centres undefined),129*,4,0,0,-8,102,103,-3,98
COc1ccc(S(=O)(=O)n2c(CCN3CCOCC3)nc3ccccc32)cc1,107,12,4,2,5,113,·,·,·
N#CCSc1nc(-c2ccccc2)nc2ccccc12,97,10,-1,1,7,98,·,·,·
O=C(CCCCO)CCCCCCCC[C@H]1N[C@H](CO)[C@H](O)[C@@H]1O[C@@H]1O[C@H](CO)[C@@H](O)[C@H](O)[C@H]1O,95,-3,3,·,-10,96,·,·,·
Cc1ccc2[nH]c(=O)c(CN(Cc3cccs3)C(=S)NCC3CCCO3)cc2c1 (centres undefined),138*,-1,0,5,20,99,104,4,107
COCC(C)N1CCC(n2nccc2NC(=O)CCCc2ccccc2)CC1 (centres undefined),98,-1,-2,-1,-2,102,·,·,·
CCN(CC(O)Cn1c2ccccc2c2ccccc21)S(=O)(=O)c1ccc(C)cc1 (centres undefined),125*,12,5,4,24,122,108,-2,101
CCOC(=O)C1CCCN(CCC(=O)Nc2cc(C)ccc2C)C1 (centres undefined),113,9,4,6,-6,96,·,·,·
O=C(O)C1Cc2c([nH]c3ccccc23)C(c2ccc3c(c2)OCO3)N1 (centres undefined),97,0,13,-1,-9,6.0*[inhibitor],101,-4,100
Cc1ccccc1Oc1nc2c(C)cccn2c(=O)c1/C=C(\C#N)C(=O)Nc1c(C)n(C)n(-c2ccccc2)c1=O,137*,-3,0,-14,6,102,68,-18,65*
CCN1C(=O)N(CC)C2C1N(CO)C(=O)N2CO (centres undefined),129*,0,1,3,-3,117,98,1,99
Cn1cnnc1Sc1ccc(C(=O)OCC(=O)Nc2cc(Cl)cc(Cl)c2)cc1[N+](=O)[O-],137*,16,3,6,8,119,124,15,99
OCC1OC(Oc2cccc3ccccc23)C(O)C(O)C1O (centres undefined),105,-3,4,3,-3,105,·,·,·
CC1(C(=O)N/N=C/c2ccc([N+](=O)[O-])o2)CC1(Br)Br (centres undefined),132*,-11,1,·,4,103,101,-4,104
Cc1ccc(C2=NN(S(=O)(=O)c3ccccc3)C(c3ccco3)C2)cc1 (centres undefined),·,3,·,1,0,·,·,·,·
SMILES,MEKK3 PB1 HTS,UBC13 polyUb,MEKK2 mut-MEK5,UCH37 DUB inh,Apaf1 inhib,MEKK2wt PB1 HTS,MEKK2wt confirm,MEKK2mut-MEK5,MEKK3 confirm
COc1ccc2[nH]c(=O)c(CNC3CCCCC3)cc2c1,78*[inhibitor],2,-8,-37,-7,87,91,-14,85
CCCC1(c2ccccc2)NC(=O)N(CC(=O)Nc2cc(C)on2)C1=O (centres undefined),65*[inhibitor],-4,-3,-1,3,80,91,-5,97
CCCCNC(=O)CNC(=O)c1nn(-c2ccc(OC)c(Cl)c2)c(=O)c2ccccc12,103,?,0,-13,12,106,·,·,·
Cc1nc2c(C)cccc2cc1C(=O)NN=Cc1cccnc1,·,·,·,0,·,·,·,·,·
CC(C)C[C@@H](CO)NC(=O)CC[C@H](NC(=O)OC(C)(C)C)C(=O)N(Cc1ccccc1)Cc1ccccc1,97,-4,1,4,26,101,·,·,·
Nc1nnc(SCc2cc3c(cc2Cl)OCO3)s1,105,7,4,3,2,107,·,·,·
O=C(CN1C(=O)NC2NC(=O)NC21)NN=C1CCCC1 (centres undefined),150*,3,0,3,-5,109,104,7,102
O=C(Nc1ccc(F)cc1)OCCN1CCN(Cc2ccccc2)CCC1=O,2.0*[inhibitor],7,-2,3,6,2.0*[inhibitor],103,-3,100

# High-throughput results from PubChem.
